# Assay results taken from paper PMC4424118 (Nature structural & molecular biology, 2015).
# T1: MRGPRX2 (Homo sapiens, UniProt Q96LB1)
# T1 sequence (Q96LB1 1-330): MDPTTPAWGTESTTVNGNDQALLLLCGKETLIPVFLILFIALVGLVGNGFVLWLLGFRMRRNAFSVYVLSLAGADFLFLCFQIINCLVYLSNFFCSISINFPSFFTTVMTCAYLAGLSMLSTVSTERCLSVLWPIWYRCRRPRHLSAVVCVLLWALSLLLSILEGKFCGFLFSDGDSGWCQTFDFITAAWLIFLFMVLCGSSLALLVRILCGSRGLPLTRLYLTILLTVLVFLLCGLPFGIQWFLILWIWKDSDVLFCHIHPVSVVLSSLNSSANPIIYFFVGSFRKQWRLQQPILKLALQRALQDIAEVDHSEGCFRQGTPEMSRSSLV
# T2: DRD4 dopamine receptor (Homo sapiens, UniProt P21917)
# T2 sequence (P21917 1-419): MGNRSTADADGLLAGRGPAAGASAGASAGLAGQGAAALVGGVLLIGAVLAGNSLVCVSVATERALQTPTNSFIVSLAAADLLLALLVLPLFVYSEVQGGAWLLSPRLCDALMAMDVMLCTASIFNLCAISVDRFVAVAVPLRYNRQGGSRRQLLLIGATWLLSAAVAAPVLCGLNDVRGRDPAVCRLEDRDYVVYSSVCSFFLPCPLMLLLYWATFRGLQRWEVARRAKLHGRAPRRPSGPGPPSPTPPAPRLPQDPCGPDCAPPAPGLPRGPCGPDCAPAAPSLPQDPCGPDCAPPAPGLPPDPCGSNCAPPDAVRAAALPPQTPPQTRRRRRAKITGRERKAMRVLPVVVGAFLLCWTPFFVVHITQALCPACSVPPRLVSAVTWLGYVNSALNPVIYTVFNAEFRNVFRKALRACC
# T3: HTR1A serotonin receptor (Homo sapiens, UniProt P08908)
# T3 sequence (P08908 1-422): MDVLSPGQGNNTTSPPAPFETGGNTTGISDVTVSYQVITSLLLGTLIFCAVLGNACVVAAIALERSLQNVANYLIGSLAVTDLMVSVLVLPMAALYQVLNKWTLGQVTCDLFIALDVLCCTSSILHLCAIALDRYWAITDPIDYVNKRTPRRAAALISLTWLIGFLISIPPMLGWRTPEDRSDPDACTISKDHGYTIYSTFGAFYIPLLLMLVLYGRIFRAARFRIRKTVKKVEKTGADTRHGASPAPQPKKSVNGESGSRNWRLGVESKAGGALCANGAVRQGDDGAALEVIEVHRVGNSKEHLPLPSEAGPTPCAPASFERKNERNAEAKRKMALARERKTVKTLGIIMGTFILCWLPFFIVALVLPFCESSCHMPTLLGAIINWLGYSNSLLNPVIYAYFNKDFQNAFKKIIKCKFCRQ
# T4: CX3CR1 chemokine receptor (Homo sapiens, UniProt P49238)
# T4 sequence (P49238 1-355): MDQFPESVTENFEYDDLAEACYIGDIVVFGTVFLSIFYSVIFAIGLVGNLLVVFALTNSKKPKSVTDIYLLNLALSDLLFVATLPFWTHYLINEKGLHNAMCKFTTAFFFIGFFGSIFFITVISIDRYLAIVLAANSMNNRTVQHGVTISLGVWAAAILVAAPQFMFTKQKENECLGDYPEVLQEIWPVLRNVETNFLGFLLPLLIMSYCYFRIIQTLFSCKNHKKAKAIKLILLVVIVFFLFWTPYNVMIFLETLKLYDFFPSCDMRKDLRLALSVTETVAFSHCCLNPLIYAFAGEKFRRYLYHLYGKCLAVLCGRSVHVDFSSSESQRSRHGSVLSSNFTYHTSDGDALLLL
# B1: CX3CL1: ligand of the CX3CR1 chemokine receptor (protein)
# chain: QHHGVTKCNITCSKMTSKIPVALLIHYQQNQASCGKRAIILETRQHRLFCADPKEQWVKDAMQHLDRQAAALTRNGGTFEKQIGEVKPRTTPAAGGMDESVVLEPEATGESSSLEPTPSSQEAQRALGTSPELPTGVTGSSGTRLPPTPKAQDGGPVGTELFRVPPVSTAATWQSSAPHQPGPSLWAEAKTSEAPSTQDPSTQASTASSPAPEENAPSEGQRVWGQGQSPRPENSLEREEMGPVPAHTDAFQDWGPGSMAHVSVVPVSSEGTPSREPVASGSWTPKAEEPIHATMDPQRLGVLITPVPDAQAATRRQAVGLLAFLGLLFCLGVAMFTYQSLQGCPRKMAGEMAEGLRYIPRSCGSNSYVLVPV
# What was measured:
# [1] = biological target: SSTR3 somatostatin receptor (Homo sapiens, UniProt P32745); test: PRESTO-TANGO / TANGO β-arrestin recruitment assay, SSTR3; type: cell-based
# Chain of SSTR3 somatostatin receptor (P32745 whole entry): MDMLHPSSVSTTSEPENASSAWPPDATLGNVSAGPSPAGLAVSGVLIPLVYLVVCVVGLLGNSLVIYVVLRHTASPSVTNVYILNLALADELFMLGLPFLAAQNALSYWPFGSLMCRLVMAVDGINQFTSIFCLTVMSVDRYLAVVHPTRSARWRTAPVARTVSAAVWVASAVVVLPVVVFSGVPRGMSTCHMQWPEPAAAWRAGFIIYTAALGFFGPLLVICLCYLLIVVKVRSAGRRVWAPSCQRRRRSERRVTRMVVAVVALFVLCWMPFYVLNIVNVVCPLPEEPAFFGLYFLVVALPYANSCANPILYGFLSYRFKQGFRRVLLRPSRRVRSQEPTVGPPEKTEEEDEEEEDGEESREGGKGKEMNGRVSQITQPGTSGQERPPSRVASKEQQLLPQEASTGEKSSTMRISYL
# MRGPRX2 [2] = biological target: T1, MRGPRX2; test: TANGO β-arrestin recruitment assay, MRGPRX2; type: cell-based; conditions: NCC-1 screen, confirmed in concentration-response studies
# [3] = test system: 133 non-orphan, non-olfactory GPCR targets; test: PRESTO-TANGO parallel GPCR-ome screening β-arrestin recruitment assay; type: cell-based, human; conditions: of 133 non-orphan
# DRD5 dopamine receptor = DRD5 dopamine receptor (Homo sapiens, UniProt P21918); test: TANGO β-arrestin recruitment assay, DRD5; type: cell-based; conditions: PRESTO-TANGO screen and concentration-response (Fig. 4c)
# Chain of DRD5 dopamine receptor (P21918 whole entry): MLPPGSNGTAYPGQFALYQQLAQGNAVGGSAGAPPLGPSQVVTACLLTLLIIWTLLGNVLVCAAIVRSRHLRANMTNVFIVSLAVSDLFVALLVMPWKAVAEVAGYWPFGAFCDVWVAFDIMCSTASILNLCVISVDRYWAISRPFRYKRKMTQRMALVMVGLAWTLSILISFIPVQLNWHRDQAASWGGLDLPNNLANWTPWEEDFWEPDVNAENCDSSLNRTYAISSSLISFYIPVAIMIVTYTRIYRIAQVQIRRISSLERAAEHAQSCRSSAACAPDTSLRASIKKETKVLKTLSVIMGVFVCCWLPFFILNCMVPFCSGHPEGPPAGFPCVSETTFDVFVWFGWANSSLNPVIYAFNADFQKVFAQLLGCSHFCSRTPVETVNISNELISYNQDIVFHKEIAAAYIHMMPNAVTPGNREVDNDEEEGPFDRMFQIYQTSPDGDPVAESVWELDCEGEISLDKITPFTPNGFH
# DRD4 dopamine receptor = biological target: T2, DRD4 dopamine receptor; test: TANGO β-arrestin recruitment assay, DRD4; type: cell-based; conditions: PRESTO-TANGO screen and concentration-response (Fig. 4b)
# MRGPRX4 orphan GPCR = MRGPRX4 orphan GPCR (Homo sapiens, UniProt Q96LA9); test: TANGO β-arrestin recruitment assay, MRGPRX4; type: cell-based; conditions: initial NCC-1 screen
# Chain of MRGPRX4 orphan GPCR (Q96LA9 whole entry): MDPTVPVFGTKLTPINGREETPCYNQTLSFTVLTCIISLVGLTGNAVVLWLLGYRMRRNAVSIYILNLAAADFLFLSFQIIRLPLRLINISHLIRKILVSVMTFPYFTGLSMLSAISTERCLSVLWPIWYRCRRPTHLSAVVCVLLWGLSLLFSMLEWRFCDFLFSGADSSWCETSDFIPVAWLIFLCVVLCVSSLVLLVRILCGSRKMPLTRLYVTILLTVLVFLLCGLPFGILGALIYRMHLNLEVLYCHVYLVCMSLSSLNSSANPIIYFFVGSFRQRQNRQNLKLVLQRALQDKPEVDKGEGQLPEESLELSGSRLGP
# MRGPRX4 [4] = biological target: T5, MRGPRX4 (Homo sapiens, UniProt Q96LA9); test: cAMP; type: cell-based; conditions: Gs assay, HEK293T cells
# T5 sequence (Q96LA9 whole entry): as above
# MRGPRX4 [5] = biological target: T5, MRGPRX4; test: calcium mobilization assay, stable MRGPRX4 cell line; type: cell-based; conditions: MRGPRX4-expressing stable cells
# Method in brief: (§1)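 Tetracycline-inducible Flp-In T-Rex HEK-T lines carried FLAG-tagged receptor in pcDNA5/FRT/TO and were kept with 15 μg/ml blasticidin and 100 μg/ml hygromycin B. Expression was induced with 1ug/ml tetracycline for 24 h. The calcium assay used 15,000 cells/well and FLIPR Calcium 4 dye (45 min 37°C, 15 min RT), with 16-point 3-fold dilutions at final 10 μM–0.003 nM. Fluorescence was read for 10 s baseline plus 120 s.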
# [6] = test system: 91 orphan and poorly annotated GPCRs; test: TANGO screen of the NCC-1 library; type: cell-based, human
# MRGPRX2 [7] = biological target: T1, MRGPRX2; test: cAMP; type: cell-based; conditions: Gs assay, HEK293T cells
# MRGPRX1 [8] = biological target: T6, MRGPRX1 (Homo sapiens, UniProt Q96LB2); test: cAMP; type: cell-based; conditions: Gs assay, HEK293T cells
# T6 sequence (Q96LB2 whole entry): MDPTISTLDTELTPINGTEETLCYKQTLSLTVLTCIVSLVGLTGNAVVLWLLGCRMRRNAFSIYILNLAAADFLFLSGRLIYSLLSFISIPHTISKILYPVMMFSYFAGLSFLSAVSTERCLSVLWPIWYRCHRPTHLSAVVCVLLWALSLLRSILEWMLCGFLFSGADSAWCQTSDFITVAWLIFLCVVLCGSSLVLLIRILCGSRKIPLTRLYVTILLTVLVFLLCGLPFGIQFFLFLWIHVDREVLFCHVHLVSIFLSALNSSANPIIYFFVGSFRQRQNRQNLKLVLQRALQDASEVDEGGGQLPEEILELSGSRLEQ
# MRGPRX4 [9] = biological target: T5, MRGPRX4; test: cAMP; type: cell-based; conditions: Gi assay, MRGPRX4-expressing cells
# MRGPRX3 = MRGPRX3 (Homo sapiens, UniProt Q96LB0); test: cAMP; type: cell-based; conditions: Gs assay, HEK293T cells
# Chain of MRGPRX3 (Q96LB0 whole entry): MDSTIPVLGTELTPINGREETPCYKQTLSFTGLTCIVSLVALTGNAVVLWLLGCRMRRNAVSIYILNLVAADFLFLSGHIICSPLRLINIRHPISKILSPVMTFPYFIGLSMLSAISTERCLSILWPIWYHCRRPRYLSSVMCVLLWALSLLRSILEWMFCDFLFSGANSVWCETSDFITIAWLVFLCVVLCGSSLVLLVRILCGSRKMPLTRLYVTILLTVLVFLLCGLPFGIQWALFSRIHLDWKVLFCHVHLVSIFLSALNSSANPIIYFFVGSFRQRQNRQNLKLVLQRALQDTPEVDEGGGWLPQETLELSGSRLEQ
# MRGPRX2 [10] = biological target: T1, MRGPRX2; test: calcium mobilization assay, stable MRGPRX2 cell line; type: cell-based; conditions: MRGPRX2-expressing stable cells
# Method in brief: as §1
# MRGPRX2 [11] = biological target: T1, MRGPRX2; test: PI hydrolysis assay, MRGPRX2; type: cell-based
# Method in brief: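 HEK-293T cells were transiently transfected with 10 μg receptor DNA per 15 cm dish and seeded the next day on poly-L-lysine in 1% dialyzed FBS. They were labelled 16 h with 1 μCi/well ³H-inositol in inositol-free DMEM. Concentration series were applied in quadruplicate in HBSS/24 mM NaHCO₃/11 mM glucose/15 mM LiCl, pH 7.4, for 1 h at 37°C. Cells were lysed with 50 mM formic acid, and extracts were counted by SPA beads.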
# [12] = biological target: NTSR2 neurotensin receptor (Homo sapiens, UniProt O95665); test: TANGO β-arrestin recruitment assay, NTSR2; type: cell-based; conditions: for agonist activity at NTSR2 neurotensin receptors: TANGO, agonist mode
# Chain of NTSR2 neurotensin receptor (O95665 whole entry): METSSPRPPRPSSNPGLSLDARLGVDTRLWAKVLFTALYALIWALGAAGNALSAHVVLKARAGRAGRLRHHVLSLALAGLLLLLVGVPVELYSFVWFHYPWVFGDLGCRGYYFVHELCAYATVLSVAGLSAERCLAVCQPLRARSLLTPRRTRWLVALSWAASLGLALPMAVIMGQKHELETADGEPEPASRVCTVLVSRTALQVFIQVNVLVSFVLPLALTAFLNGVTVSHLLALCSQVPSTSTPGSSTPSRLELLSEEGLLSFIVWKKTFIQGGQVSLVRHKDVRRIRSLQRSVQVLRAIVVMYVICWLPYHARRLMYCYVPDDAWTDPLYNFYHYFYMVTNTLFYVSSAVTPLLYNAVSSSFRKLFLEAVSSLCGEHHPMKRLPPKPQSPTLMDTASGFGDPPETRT
# HTR1A serotonin receptor = biological target: T3, HTR1A serotonin receptor; test: TANGO assay in antagonist mode, HTR1A; type: cell-based; conditions: 1 μM clozapine
# HTR1D serotonin receptor = HTR1D serotonin receptor (Homo sapiens, UniProt P28221); test: TANGO assay in antagonist mode, HTR1D; type: cell-based; conditions: 1 μM clozapine
# Chain of HTR1D serotonin receptor (P28221 whole entry): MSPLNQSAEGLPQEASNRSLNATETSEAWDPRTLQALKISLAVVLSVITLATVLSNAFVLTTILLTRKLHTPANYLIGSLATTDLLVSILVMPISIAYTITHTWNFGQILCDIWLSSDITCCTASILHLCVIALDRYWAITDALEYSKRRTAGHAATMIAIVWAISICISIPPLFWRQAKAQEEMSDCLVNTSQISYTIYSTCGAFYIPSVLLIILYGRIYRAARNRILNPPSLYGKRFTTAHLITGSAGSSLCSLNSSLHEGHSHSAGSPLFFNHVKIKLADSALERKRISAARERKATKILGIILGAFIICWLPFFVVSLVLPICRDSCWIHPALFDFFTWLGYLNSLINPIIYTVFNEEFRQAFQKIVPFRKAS
# MRGPRX1 [13] = biological target: T6, MRGPRX1; test: calcium mobilization assay, stable MRGPRX1 cell line; type: cell-based; conditions: MRGPRX1-expressing stable cells
# Method in brief: as §1
# [14] = biological target: MLNR motilin receptor TANGO construct; test: TANGO
# Chain of MLNR motilin receptor TANGO construct (O43193 whole entry): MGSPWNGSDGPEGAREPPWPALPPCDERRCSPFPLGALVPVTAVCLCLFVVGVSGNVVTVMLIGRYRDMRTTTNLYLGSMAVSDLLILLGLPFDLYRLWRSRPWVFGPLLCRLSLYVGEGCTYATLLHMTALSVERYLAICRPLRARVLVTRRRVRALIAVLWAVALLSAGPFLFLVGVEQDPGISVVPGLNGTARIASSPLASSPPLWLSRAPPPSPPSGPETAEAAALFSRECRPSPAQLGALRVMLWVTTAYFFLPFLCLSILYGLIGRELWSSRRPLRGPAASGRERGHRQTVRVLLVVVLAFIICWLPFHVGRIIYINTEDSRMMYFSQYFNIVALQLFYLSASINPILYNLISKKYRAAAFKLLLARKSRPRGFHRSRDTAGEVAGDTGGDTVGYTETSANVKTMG
# [15] = biological target: T4, CX3CR1 chemokine receptor; test: TANGO β-arrestin recruitment assay, CX3CR1; type: cell-based; conditions: n = 4
molecule,measurement,setting,value
"CNCCC(Oc1ccc(C(F)(F)F)cc1)c1ccccc1 (centres unmarked) [Fluoxetine, fluoxetine]",agonist activity at SSTR3 in follow-up assays,[1]; follow-up assays (data not shown),not confirmed
same,agonist activity at the SSTR3 somatostatin receptor,[1]; initial PRESTO-TANGO screen,modest agonist activity
CC(C)[C@@H](CN1CC[C@@](C)(c2cccc(O)c2)[C@@H](C)C1)NC(=O)[C@H]1Cc2ccc(O)cc2CN1 [JDTic],activity in the TANGO assay at MRGPRX2,MRGPRX2 [2],significant activity
"CCN(CC)C(=O)[C@@H]1C=C2c3cccc4[nH]cc(c34)C[C@H]2N(C)C1 [LSD, lysergic acid diethylamide]",number of tested targets with activity,[3],15
same,activity at the D5 dopamine receptor,DRD5 dopamine receptor,displayed activity
same,activity at the D4 dopamine receptor,DRD4 dopamine receptor,displayed activity
"CC(C)[C@H]1CC[C@H](C(=O)N[C@H](Cc2ccccc2)C(=O)O)CC1 [Nateglinide, nateglinide]",increase in luminescence over basal levels,MRGPRX4 orphan GPCR,45 fold
same,activity when cAMP was measured at MRGPRX4,MRGPRX4 [4],exceedingly modest activity at high concentrations
same,calcium mobilization response,MRGPRX4 [5],concentration-dependent responses
same,selectivity among the 91 targets tested,[6]; NCC-1 screen,apparently selective
same,activity when cAMP was measured at MRGPRX2,MRGPRX2 [7],inactive
same,activity when cAMP was measured at MRGPRX1,MRGPRX1 [8],inactive
same,inhibition of the cAMP response to isoproterenol,MRGPRX4 [9],inability
same,activity when cAMP was measured at MRGPRX3,MRGPRX3,inactive
COC(=O)[C@@H]1C[C@H](OC(=O)CSC#N)C(=O)[C@H]2[C@@]1(C)CC[C@H]1C(=O)O[C@H](c3ccoc3)C[C@]21C [RB64],activity in the TANGO assay at MRGPRX2,MRGPRX2 [2],significant activity
"CN1CC[C@]2(c3cccc(O)c3)Cc3nc4ccccc4cc3C[C@H]2C1 [SB 205,607]",activity in the TANGO assay at MRGPRX2,MRGPRX2 [2],most active compounds
same,calcium mobilization response,MRGPRX2 [10],concentration-dependent responses
same,concentration-dependent activity at MRGPRX2 by PI hydrolysis,MRGPRX2 [11],confirmed
COc1cccc(OC)c1-c1cc(C(=O)NC2(C(=O)O)C3CC4CC(C3)CC2C4)nn1-c1ccnc2cc(Cl)ccc12 (centres unmarked) [SR48692],agonist activity at NTSR2 neurotensin receptors,[12],agonists
CC(C)C[C@H](NC(=O)[C@@H](O)[C@H](N)Cc1ccccc1)C(=O)O [bestatin],number of targets with > 2-fold increase in luminescence,[6]; of 91 targets tested,59
same,percent of targets with > 2-fold increase in luminescence,[6]; of 91 targets tested,65%
CN1CCN(C2=Nc3cc(Cl)ccc3Nc3ccccc32)CC1 [clozapine],effect of pre-exposure on responses to the agonist LSD,HTR1A serotonin receptor,little or no effect
same,effect of pre-exposure on responses to the agonist LSD,HTR1D serotonin receptor,little or no effect
CN1CCC(=C2c3ccccc3C=Cc3ccccc32)CC1 [cyproheptadine],activity in the TANGO assay at MRGPRX2,MRGPRX2 [2],showed activity
COc1ccc2c(c1)[C@]13CCCC[C@@H]1[C@H](C2)N(C)CC3 [dextromethorphan],activity in the TANGO assay at MRGPRX2,MRGPRX2 [2],showed activity
same,concentration-dependent activity at MRGPRX2 by PI hydrolysis,MRGPRX2 [11],confirmed
COC(=O)C[C@](O)(CCCC(C)(C)O)C(=O)O[C@@H]1C(OC)=C[C@]23CCCN2CCc2cc4c(cc2[C@H]13)OCO4 [homoharringtonine],number of targets with greater than 2-fold reduction in luminescence,[6]; of 91 targets tested,58
same,percent of targets with greater than 2-fold reduction in luminescence,[6]; of 91 targets tested,64%
CN1CCC(=C2c3ccccc3CC(=O)c3sccc32)CC1 [ketotifen],activity in the TANGO assay at MRGPRX2,MRGPRX2 [2],showed activity
C[C@@H]1CN([C@H]2CC[C@](C#N)(c3ccc(F)cc3)CC2)CC[C@]1(C(=O)O)c1ccccc1 [levocabastine],antagonism of SR48692- or SR142948-induced arrestin recruitment responses,"[12]; NTSR2-transfected cells, pre-incubation before agonist",antagonists
CN1CC[C@]23CCCC[C@H]2[C@H]1Cc1ccc(O)cc13 [levorphan],activity in the TANGO assay at MRGPRX2,MRGPRX2 [2],showed activity
CN1CCC(=C2c3ccccc3CCc3sccc32)CC1 [pizotyline],activity in the TANGO assay at MRGPRX2,MRGPRX2 [2],showed activity
Oc1ccc(/C=C/c2cc(O)cc(O)c2)cc1 [resveratrol],number of targets with greater than 2-fold reduction in luminescence,[6]; of 91 targets tested,70
same,percent of targets with greater than 2-fold reduction in luminescence,[6]; of 91 targets tested,77%
BAM8-22,calcium mobilization response,MRGPRX1 [13],concentration-dependent responses
SR142948,agonist activity at NTSR2 neurotensin receptors,[12],agonists
β-arrestin2-TEV fusion (from UniProt P32121 1-409) (natural protein),fold response above baseline,[14],184 fold
B1,EC50,[15],340 pM
